In article PMC3171079 (The Journal of General Physiology, 2011):
Entries after “also recorded” stand apart in the source; their conditions may differ. One block for each compound: values may come before it.

What was measured:
Cx26T/Cx32 hemichannels = test: Hemichannel calcein uptake by HeLa cells; type: cell-based, rat; conditions: extracellular taurine, low [Ca2+]ex; n = 3
Cx26CL (15N-labeled) = test: 1H-15N HSQC NMR interaction; type: binding, rat; conditions: 10 µM Cx26CL, pH 7.0, 42°C, 6% LPPG, 20 mM MES
[1] = system: Cx32T junctional channels; test: Parachute assay for gap junctional communication; type: cell-based, rat; conditions: extracellular taurine; normalized to control; n = 4–9
Summary of the method: (§1)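 Parachute dye-coupling assay. Connexin-expressing HeLa donor cells were labelled for 30 min at 37°C with 10 µM CM-DiI plus 5 µM calcein-AM, washed in PBS/glucose, trypsinized and seeded at ~1:150 onto semi-confluent unlabelled receiver monolayers. Cells attached for 3 h at 37°C with extracellular taurine. Calcein-positive receivers per DiI-labelled donor were averaged and normalized to control cultures.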

[2] = system: hemichannels that contained connexin26 (Cx26), homomeric or with Cx32 (heteromeric); conditions: cytoplasmic concentrations; ref Tao and Harris, 2004; cited from earlier work
[3] = system: heteromeric Cx26Tc/Cx32 hemichannels; test: TSF liposome hemichannel activity, tag cleaved; type: biochemical, rat
Summary of the method: (§2)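 Tagged rat hemichannels were anti-HA immunopurified from dox-induced Tet-On HeLa, then cleaved with 2 U thrombin for 18 h at 4°C, leaving LVPR at the C-terminus. They were reconstituted by gel filtration into rhod-PE-labelled liposomes in urea buffer, then centrifuged for 3 h at 37°C through iso-osmolar urea/sucrose gradients containing aminosulfonate. Band densities were read by refractometry. Lower-band fraction was Poisson-corrected, normalized per preparation and pooled.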

[4] = system: Cx26/Cx32T junctional channels; test: Parachute assay for gap junctional communication; type: cell-based, rat; conditions: n = 4–9
Summary of the method: as §1

[5] = system: nontagged Cx26 junctional channels; test: Parachute assay for gap junctional communication; type: cell-based; conditions: n = 4–9; for Intercellular calcein transfer: extracellular taurine, normalized to control
Summary of the method: as §1

[6] = 37°C; source not given; cited from earlier work
[7] = system: homomeric Cx32T hemichannels; test: TSF liposome hemichannel activity; type: biochemical, rat; conditions: taurine-exposed liposomes
Summary of the method: (§3)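 Rat connexins carrying a C-terminal thrombin-site–HA(HN)6 tag were expressed in Tet-On HeLa (1 µg/ml dox, 48 h). Hemichannels were octylglucoside-solubilized, anti-HA immunopurified and reconstituted into PC/PS/rhod-PE liposomes entrapping urea buffer. Taurine was present in iso-osmolar urea/sucrose gradients (300,000 gav, 3 h, 37°C). Bands were followed by rhod-PE fluorescence, densities by refractometry at 25°C. Lower-band fraction was Poisson-corrected and normalized to the preparation maximum.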

[8] = system: heteromeric Cx26/Cx32Tc hemichannels; test: TSF liposome hemichannel activity, tag cleaved; type: biochemical, rat
Summary of the method: as §2

[9] = system: untagged homomeric Cx26 hemichannels; test: TSF liposome hemichannel activity, untagged; type: biochemical; conditions: with AS treatment
[10] = system: homomeric Cx26Tc hemichannels; test: TSF liposome hemichannel activity, tag cleaved; type: biochemical, rat; conditions: 10 mM taurine; tag cleaved (LVPR left); n = 5–8
Summary of the method: as §2

[11] = system: homomeric Cx32Tc hemichannels; test: TSF liposome hemichannel activity, tag cleaved; type: biochemical, rat
Summary of the method: as §2

[12] = system: Cx26T/Cx32 junctional channels; test: Parachute assay for gap junctional communication; type: cell-based, rat; conditions: extracellular taurine; normalized to control; n = 4–9
[13] = system: heteromeric Cx26T/Cx32 hemichannels; test: TSF liposome hemichannel activity; type: biochemical, rat
Summary of the method: as §3

[14] = system: untagged heteromeric Cx26/Cx32 hemichannels; test: TSF liposome hemichannel activity, untagged; type: biochemical; conditions: with AS treatment
[15] = system: heteromeric Cx26/Cx32T hemichannels; test: TSF liposome hemichannel activity; type: biochemical, rat; conditions: taurine-exposed liposomes
Summary of the method: as §3

Cx26/Cx32T hemichannels = test: Hemichannel calcein uptake by HeLa cells; type: cell-based, rat; conditions: extracellular taurine, low [Ca2+]ex; n = 3
[16] = system: the different tagged connexin hemichannels other than Cx26/Cx32T; test: Hemichannel calcein uptake by HeLa cells; type: cell-based, rat; conditions: extracellular taurine, low [Ca2+]ex; n = 3
[17] = system: nontagged Cx26 hemichannels; test: Hemichannel calcein uptake by HeLa cells; type: cell-based; conditions: extracellular taurine, low [Ca2+]ex; n = 3
Summary of the method: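 HeLa clone stably expressing nontagged Cx26. Semi-confluent monolayers were washed, then loaded for 30 min at 37°C in low-Ca buffer (0.5 mM CaCl2, 30 mM KCl, 11 mM glucose, Tris pH 7.4) with 100 µM calcein, with or without taurine. Cells were washed in 2 mM Ca buffer and imaged. Dye-containing cells were counted, and each taurine condition was normalized to its own taurine-free control.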

[18] = system: Cx26CT–^biotCL3 interaction; test: CT+CL peptide-binding assay; set-up: species or system rat
[19] = system: homomeric Cx26T hemichannels; test: TSF liposome hemichannel activity; type: biochemical, rat
Summary of the method: as §3

Cx26CL–Cx26CT complex = test: 1H-15N HSQC NMR, effect of taurine on CL–CT complex; type: binding, rat; conditions: pH 7.0, 42°C
[20] = tag cleaved (LVPR left), n = 5–8
[21] = up to 50 mM of protonated taurine
[22] = 30 mM taurine, 4 mM Cx26CT, 10 µM Cx26CL
[23] = extracellular HEPES in presence of extracellular taurine

Taurine concentration for complete dissociation of CL–CT peptides ([18]; 10 µM ^biotCL3, not fit to any standard binding isotherm): ~5 mM
Disruption of CL–CT peptide interaction ([18]; 1 mM taurine, pH 6.5, 10 µM ^biotCL3): Approximately 50%
pH dependence of taurine disruption of CL–CT interaction ([18]; pH 6.5 versus 7.4, 10 µM ^biotCL3): substantially greater at the lower pH
Compound: NCCS(=O)(=O)O [taurine, β-aminosulfonic acid]
Calcein dye uptake (Cx26T/Cx32 hemichannels): absence of effect
Interaction with Cx26CL by NMR (resonance peaks affected) (Cx26CL (15N-labeled); 30 mM taurine): taurine interacts with the Cx26CL at some residues (peaks iii and iv)
Intercellular calcein transfer [1]: unchanged compared with controls
Inhibition of Cx26-containing hemichannels by cytoplasmic AS [2]: inhibitory at cytoplasmic concentrations
AS inhibition of hemichannel activity (TSF) ([3]; 10 mM taurine, tag cleaved (LVPR left), n = 5–8): AS inhibition was restored
Pore narrowing (intermediate band in TSF) ([3]; taurine-exposed liposomes): do not form intermediate bands
Intercellular calcein transfer ([4]; extracellular taurine, normalized to control): decreased
Intercellular calcein transfer [5]: markedly reduced
Intercellular calcein transfer ([5]; listed as AS): substantially reduced
pKa [6]: 8.8
Pore narrowing (intermediate band in TSF) [7]: do not form intermediate bands
AS sensitivity of hemichannel activity (TSF) [8, 20]: AS sensitive
Pore narrowing (intermediate band in TSF) ([8]; taurine-exposed liposomes): do not form intermediate bands
Occlusion of hemichannels (TSF band shift from lowest to upper band) [9]: full occlusion of the hemichannels
AS effect on hemichannel activity (TSF) [10]: remained AS insensitive
AS sensitivity of hemichannel activity (TSF) [11, 20]: AS insensitive
Pore narrowing (intermediate band in TSF) ([11]; taurine-exposed liposomes): do not form intermediate bands
Intercellular calcein transfer [12]: not in the Cx26T/Cx32 cells or the Cx26T cells
Pore narrowing (intermediate band in TSF) ([13]; taurine-exposed liposomes): do not form intermediate bands
Inhibition of hemichannels (TSF) [13, 21]: not inhibited
Occlusion of hemichannels (TSF band shift from lowest to upper band) [14]: full occlusion of the hemichannels
Pore narrowing (intermediate band in TSF) [15]: do not form intermediate bands
Completeness of inhibition of dye uptake (Cx26/Cx32T hemichannels): not complete
Calcein dye uptake [16]: absence of effect
Calcein hemichannel uptake [17]: markedly reduced
Effect of taurine on Cx26CT–CL3 interaction ([18]; 10 mM taurine, 10 µM CL peptide): substantial but not complete dissociation; also recorded: substantially reduced
Concentration dependence of disruption of CL–CT interaction ([18]; pH 6.5 and 7.4, 10 µM ^biotCL3): a linear function of the log of taurine concentration
Effect on pore diameter (TSF band density) ([19]; 10 mM AS (taurine)): no discernable effect on the pore diameter
Inhibition of hemichannels (TSF) [19, 21]: not inhibited
Effect on Cx26CL–Cx26CT complex by NMR, Fig. 8 B peaks (Cx26CL–Cx26CT complex; [22]): a negligible effect of taurine on the Cx26CL–Cx26CT complex
Effect on Cx26CL–Cx26CT complex by NMR, Fig. 8 D peaks (Cx26CL–Cx26CT complex; [22]): move to unique positions in the presence of both taurine and the Cx26CT
Effect on Cx26CL–Cx26CT interaction by NMR, Fig. 8 C peaks (Cx26CL–Cx26CT complex; [22]): taurine reverses the Cx26CL–Cx26CT interaction at this position
Mode of action on Cx26CT–Cx26CL interaction (Cx26CL–Cx26CT complex; concluded from NMR): competitive inhibitor of the interaction between Cx26CT and the Cx26CL

Compound: O=S(=O)(O)CCN1CCN(CCO)CC1 [HEPES]
Block of taurine effect on junctional channel permeability of calcein [4, 23]: effectively eliminated the taurine effect; also recorded: AS insensitive
Block of taurine effect on junctional calcein transfer [5, 23]: eliminated by HEPES; also recorded: restored AS insensitivity

Compound: Cx26CT: peptide with sequence corresponding to the Cx26CT (residues 213–226) (LFIRYCSGKSKRPV)
Interaction with Cx26CL by NMR (resonance peaks affected) (Cx26CL (15N-labeled); 4 mM Cx26CT): more resonance peaks are affected by the Cx26CT than by taurine
